The source made the active and inactive calls. Unless noted, no cut-off for these calls is given here.
Columns and labels:
Mus musculus [1] = assay: In vivo antagonism of guanabenz-induced hypothermia in mice after intraperitoneal administration; […]; format: functional, organism-based
Procedure, shortened: (§1)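 Male NMRI mice, 30-32 g, 5 per dose; test drug or vehicle given ip, then 5 min later guanabenz 1 mg/kg ip. Rectal temperature read by thermistor probe 25 min after guanabenz. Inhibition means temperature > 36 °C. […] Active dose range = doses inhibiting in more than 80% of animals.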

Mus musculus [2] = assay: In vivo antagonism of guanabenz-induced hypothermia in mice after peroral administration; Inactive; format: functional, organism-based
Procedure, shortened: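 Male NMRI mice (30-32 g), five per dose; vehicle or drug by oral gavage, guanabenz 1 mg/kg ip 35 min later. Rectal temperature by thermistor 25 min post-guanabenz; inhibition scored as temperature > 36 °C. […] Active range is doses giving inhibition in more than 80% of mice.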

[3] = target: T1, Adrenergic receptor alpha-1 (Rattus norvegicus, UniProt P15823+P23944+P43140); assay: In vitro inhibition of specific binding of [3H]- prazosin to alpha-1 adrenergic receptor site in rat brain membranes.; format: cell membranes
T1 sequence (P15823 whole entry): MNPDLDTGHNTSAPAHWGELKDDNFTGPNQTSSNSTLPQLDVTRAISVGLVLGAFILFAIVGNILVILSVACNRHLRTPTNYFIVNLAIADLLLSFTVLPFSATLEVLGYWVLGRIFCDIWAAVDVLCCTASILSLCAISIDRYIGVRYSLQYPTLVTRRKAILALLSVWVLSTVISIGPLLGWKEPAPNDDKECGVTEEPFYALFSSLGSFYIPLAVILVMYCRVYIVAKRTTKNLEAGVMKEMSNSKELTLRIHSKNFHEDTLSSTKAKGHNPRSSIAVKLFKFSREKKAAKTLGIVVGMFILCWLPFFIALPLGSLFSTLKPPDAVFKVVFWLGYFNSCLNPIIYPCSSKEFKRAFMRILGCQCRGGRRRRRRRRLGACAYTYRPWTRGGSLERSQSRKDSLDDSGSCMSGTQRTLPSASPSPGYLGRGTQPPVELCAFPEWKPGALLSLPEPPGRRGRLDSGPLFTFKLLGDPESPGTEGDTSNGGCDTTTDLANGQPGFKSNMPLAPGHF
T1 sequence (P23944 whole entry): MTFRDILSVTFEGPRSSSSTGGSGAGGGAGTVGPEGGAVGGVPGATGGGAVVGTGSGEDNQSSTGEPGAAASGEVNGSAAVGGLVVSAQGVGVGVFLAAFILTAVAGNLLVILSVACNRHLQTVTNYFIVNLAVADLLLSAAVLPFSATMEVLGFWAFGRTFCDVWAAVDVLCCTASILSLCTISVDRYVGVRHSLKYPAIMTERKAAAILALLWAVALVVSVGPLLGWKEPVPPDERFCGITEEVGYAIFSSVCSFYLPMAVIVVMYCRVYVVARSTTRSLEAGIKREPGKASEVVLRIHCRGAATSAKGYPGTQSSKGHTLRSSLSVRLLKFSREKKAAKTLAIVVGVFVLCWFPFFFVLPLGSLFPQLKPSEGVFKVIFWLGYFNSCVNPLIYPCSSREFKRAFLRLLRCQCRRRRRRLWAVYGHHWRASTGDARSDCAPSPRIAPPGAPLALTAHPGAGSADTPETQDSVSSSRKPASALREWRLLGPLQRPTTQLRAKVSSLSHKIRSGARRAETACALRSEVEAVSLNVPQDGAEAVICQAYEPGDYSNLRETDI
T1 sequence (P43140 whole entry): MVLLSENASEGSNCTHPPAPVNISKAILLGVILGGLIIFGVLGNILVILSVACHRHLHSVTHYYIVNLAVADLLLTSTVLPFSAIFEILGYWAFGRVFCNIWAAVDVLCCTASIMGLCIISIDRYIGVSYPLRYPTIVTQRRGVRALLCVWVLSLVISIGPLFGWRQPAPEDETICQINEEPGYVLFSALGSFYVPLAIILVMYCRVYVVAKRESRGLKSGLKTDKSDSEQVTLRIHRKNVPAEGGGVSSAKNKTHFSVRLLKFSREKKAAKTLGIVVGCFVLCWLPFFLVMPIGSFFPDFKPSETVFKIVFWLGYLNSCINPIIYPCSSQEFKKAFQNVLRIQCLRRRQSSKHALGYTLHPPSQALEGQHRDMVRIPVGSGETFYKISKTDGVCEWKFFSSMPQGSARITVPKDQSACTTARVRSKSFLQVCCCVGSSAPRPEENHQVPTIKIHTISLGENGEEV

[4] = target: T2, Adrenergic receptor alpha-2 (Rattus norvegicus, UniProt P22086+P19328+P22909); assay: In vitro inhibition of binding of [3H]-RX-821002 to alpha-2 adrenergic receptor site in rat brain membranes.; format: cell membranes
T2 sequence (P22086 whole entry): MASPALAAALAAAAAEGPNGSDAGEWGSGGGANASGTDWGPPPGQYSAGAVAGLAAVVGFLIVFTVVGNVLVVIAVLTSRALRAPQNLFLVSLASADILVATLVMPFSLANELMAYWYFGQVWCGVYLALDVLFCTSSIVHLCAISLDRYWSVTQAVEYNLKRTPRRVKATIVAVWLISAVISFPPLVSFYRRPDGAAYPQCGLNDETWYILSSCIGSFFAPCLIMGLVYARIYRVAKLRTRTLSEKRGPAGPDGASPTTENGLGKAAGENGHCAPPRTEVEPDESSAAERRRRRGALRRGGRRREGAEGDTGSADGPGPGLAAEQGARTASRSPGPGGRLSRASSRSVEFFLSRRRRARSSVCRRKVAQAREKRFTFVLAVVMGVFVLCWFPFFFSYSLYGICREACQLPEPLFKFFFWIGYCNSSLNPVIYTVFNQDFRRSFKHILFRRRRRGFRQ
T2 sequence (P19328 whole entry): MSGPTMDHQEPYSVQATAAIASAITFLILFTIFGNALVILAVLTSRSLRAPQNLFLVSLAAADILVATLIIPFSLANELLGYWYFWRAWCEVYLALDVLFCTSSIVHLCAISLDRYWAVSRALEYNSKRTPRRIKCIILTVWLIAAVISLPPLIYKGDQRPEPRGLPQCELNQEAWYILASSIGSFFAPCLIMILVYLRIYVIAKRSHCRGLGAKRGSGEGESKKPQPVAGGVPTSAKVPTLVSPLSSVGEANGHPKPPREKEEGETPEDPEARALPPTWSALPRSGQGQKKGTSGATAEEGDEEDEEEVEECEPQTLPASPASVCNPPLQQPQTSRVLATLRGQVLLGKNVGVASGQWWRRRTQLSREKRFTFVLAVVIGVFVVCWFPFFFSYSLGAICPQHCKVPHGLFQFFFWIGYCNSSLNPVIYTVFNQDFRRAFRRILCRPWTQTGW
T2 sequence (P22909 whole entry): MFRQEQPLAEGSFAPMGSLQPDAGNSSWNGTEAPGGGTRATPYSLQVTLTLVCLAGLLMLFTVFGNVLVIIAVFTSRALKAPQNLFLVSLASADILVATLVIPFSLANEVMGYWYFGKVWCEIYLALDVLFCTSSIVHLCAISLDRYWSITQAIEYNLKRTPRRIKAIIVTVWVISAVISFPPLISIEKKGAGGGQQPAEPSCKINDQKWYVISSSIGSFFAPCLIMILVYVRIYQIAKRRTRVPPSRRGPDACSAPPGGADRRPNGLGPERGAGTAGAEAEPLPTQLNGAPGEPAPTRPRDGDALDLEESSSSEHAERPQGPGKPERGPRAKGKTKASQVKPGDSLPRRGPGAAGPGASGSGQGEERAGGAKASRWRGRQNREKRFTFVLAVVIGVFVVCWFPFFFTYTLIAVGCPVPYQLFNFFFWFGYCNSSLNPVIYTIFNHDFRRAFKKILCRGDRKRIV

D(2) dopamine receptor = D(2) dopamine receptor (Rattus norvegicus, UniProt P61169); assay: In vitro inhibition of specific binding of [3H]-YM 09151-2 to Dopamine receptor D2 site in rat striatal tissue.; format: tissue-based, Striatum
Sequence of D(2) dopamine receptor (P61169 whole entry): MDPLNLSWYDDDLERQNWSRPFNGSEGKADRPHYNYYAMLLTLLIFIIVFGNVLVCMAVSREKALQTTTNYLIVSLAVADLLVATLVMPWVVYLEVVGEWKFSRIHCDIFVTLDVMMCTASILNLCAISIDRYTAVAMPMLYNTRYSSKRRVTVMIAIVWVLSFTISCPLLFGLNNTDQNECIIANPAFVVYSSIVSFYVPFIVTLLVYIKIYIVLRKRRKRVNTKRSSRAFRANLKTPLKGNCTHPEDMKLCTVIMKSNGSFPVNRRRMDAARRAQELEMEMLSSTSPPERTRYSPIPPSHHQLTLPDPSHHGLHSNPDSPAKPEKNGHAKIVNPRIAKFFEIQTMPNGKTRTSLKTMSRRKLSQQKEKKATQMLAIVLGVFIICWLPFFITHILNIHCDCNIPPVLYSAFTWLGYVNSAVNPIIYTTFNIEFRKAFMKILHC

Mus musculus [5] = assay: In vivo antagonism of guanabenz-induced hypothermia in mice after peroral administration at a dose of 2.5-40 mg/kg; format: functional; settings: po
Procedure, shortened: (§2)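 Male NMRI mice (30-32 g), five per dose; vehicle or drug by oral gavage, guanabenz 1 mg/kg ip 35 min later. Rectal temperature by thermistor 25 min post-guanabenz; inhibition scored as temperature > 36 °C. Active range is doses giving inhibition in more than 80% of mice.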

Mus musculus [6] = assay: In vivo antagonism of guanabenz-induced hypothermia in mice after intraperitoneal administration at a dose of 10 mg/kg; format: functional; settings: ip; procedure, shortened: as §1
Mus musculus [7] = assay: In vivo antagonism of guanabenz-induced hypothermia in mice after intraperitoneal administration; format: functional; settings: ip; procedure, shortened: as §1
Mus musculus [8] = assay: In vivo antagonism of guanabenz-induced hypothermia in mice after intraperitoneal administration at a dose of 2.5 mg/kg; format: functional; settings: ip; procedure, shortened: as §1
Mus musculus [9] = assay: In vivo antagonism of guanabenz-induced hypothermia in mice after intraperitoneal administration at a dose of 2.5-10 mg/kg; format: functional; settings: ip
Procedure, shortened: (§3)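 Male NMRI mice, 30-32 g, 5 per dose; test drug or vehicle given ip, then 5 min later guanabenz 1 mg/kg ip. Rectal temperature read by thermistor probe 25 min after guanabenz. Inhibition means temperature > 36 °C. Active dose range = doses inhibiting in more than 80% of animals.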

Mus musculus [10] = assay: In vivo antagonism of guanabenz-induced hypothermia in mice after peroral administration at a dose of 10-40 mg/kg; format: functional; settings: po
Procedure, shortened: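 Male NMRI mice (30-32 g) dosed by oral gavage with drug or vehicle; 35 min later, guanabenz 1 mg/kg ip. Rectal temperature was taken 25 min after guanabenz with a thermistor probe. Inhibition meant temperature > 36 °C. Five mice were used per dose. The active dose range is the doses inhibiting hypothermia in more than 80% of animals.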

Mus musculus [11] = assay: In vivo antagonism of guanabenz-induced hypothermia in mice after intraperitoneal administration at a dose of 0.63-10 mg/kg; format: functional; settings: ip; procedure, shortened: as §3
Mus musculus [12] = assay: In vivo antagonism of guanabenz-induced hypothermia in mice after intraperitoneal administration at a dose of 1 mg/kg; format: functional; settings: ip; procedure, shortened: as §1
Mus musculus [13] = assay: In vivo antagonism of guanabenz-induced hypothermia in mice after peroral administration at a dose of 10 mg/kg; format: functional; settings: route oral; procedure, shortened: as §2

| Structure (SMILES) | NA (Mus musculus [2]) | IC50 [3] | IC50 [4] | IC50 (D(2) dopamine receptor) | also measured |
| --- | --- | --- | --- | --- | --- |
| O=C(NC(=S)NCCC1CCN(CC2COc3ccccc3O2)CC1)c1ccccc1 (configuration not stated) | inactive | – | – | – | NA (Mus musculus [1]): inactive |
| CCOc1cccc(OCC)c1N1CCN(CCC2CCN(CC3COc4ccccc4O3)CC2)C1=O (configuration not stated) | – | 70 nM | 4 nM | 135 nM | ED50 (Mus musculus [5]): 0.53 mg/kg; ED50 (Mus musculus [6]): 0.89 mg/kg |
| O=C(NCCC1CCN(CC2COc3ccccc3O2)CC1)NCc1ccccc1 (configuration not stated) | – | – | – | – | ED50 (Mus musculus [7]): 1.78 mg/kg |
| O=C1Nc2ccccc2CN1CC1CCN(CC2COc3ccccc3O2)CC1 (configuration not stated) | – | 70 nM | 25 nM | 550 nM | – |
| O=C(NCCC1CCN(CC2COc3ccccc3O2)CC1)NC1CCCCC1 (configuration not stated) | inactive | 42 nM | 2 nM | 35 nM | ED50 (Mus musculus [8]): 0.69 mg/kg |
| Cc1cccc(C)c1N1CCN(CCC2CCN(CC3COc4ccccc4O3)CC2)C1=O (configuration not stated) | – | 85 nM | 1.8 nM | 80 nM | ED50 (Mus musculus [9]): 0.41 mg/kg; ED50 (Mus musculus [10]): 5.01 mg/kg |
| c1ccc2c(c1)OCC(C1=NCCN1)O2 (configuration not stated) [IDAZOXAN] | – | – | – | > 10000 nM | ED50 (Mus musculus [11]): 0.31 mg/kg; ED50 (Mus musculus [10]): 0.89 mg/kg |
| COC(=O)[C@@H]1[C@H]2C[C@H]3c4[nH]c5ccccc5c4CCN3C[C@@H]2CC[C@@H]1O [YOHIMBINE] | – | – | – | 1130 nM | ED50 (Mus musculus [12]): 0.56 mg/kg; ED50 (Mus musculus [13]): 1.23 mg/kg |
| O=C(NCCC1CCN(CC2COc3ccccc3O2)CC1)Oc1ccccc1 (configuration not stated) | inactive | – | – | – | NA (Mus musculus [1]): inactive |
| COc1ccccc1CC(=O)NCCC1CCN(CC2COc3ccccc3O2)CC1 (configuration not stated) | – | 70 nM | 10 nM | 50 nM | – |
